# From ChEMBL document CHEMBL1926577, “Novel 1,3,4-heterodiazole analogues: synthesis and in-vitro antitumor activity” (2012)
# What was measured:
# Type in all cases: functional
# [1] = Growth inhibition of human colon cancer cells after 48 hrs by coulter counter method; conditions: Cancer cell lines
# Outline: (§1)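 NCI 60-line panel cells. Compound is dissolved in DMSO and diluted in phosphate-buffered saline, with final DMSO below 1%. It is added in duplicate wells to cultures at 6 × 10⁴ cells/ml and held at 37 °C, 5% CO₂, humidified, for 48 h. Cells are diluted 10-fold in saline, counted by Coulter counter and dilution-corrected. Vehicle controls contain PBS plus DMSO.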
# [2] = Growth inhibition of human ovarian cancer cells after 48 hrs by coulter counter method; conditions: Cancer cell lines; outline: as §1
# [3] = Growth inhibition of human CNS cancer cells after 48 hrs by coulter counter method; conditions: Cancer cell lines; outline: as §1
# NSCLC = test: Growth inhibition of human NSCLC cells after 48 hrs by coulter counter method; outline: as §1
# Melanoma cell = test: Growth inhibition of human Melanoma cells after 48 hrs by coulter counter method; outline: as §1
# [4] = Growth inhibition of human renal cancer cells after 48 hrs by coulter counter method; conditions: Cancer cell lines; outline: as §1
# [5] = Growth inhibition of human breast cancer cells after 48 hrs by coulter counter method; conditions: Cancer cell lines; outline: as §1
# [6] = Growth inhibition of human prostate cancer cells after 48 hrs by coulter counter method; conditions: Cancer cell lines; outline: as §1
# [7] = Growth inhibition of human leukemia cells after 48 hrs by coulter counter method; conditions: Leukemia cell; outline: as §1
# [8] = read-out: LC50 (the source's name)
structure (smiles),measurement,setting,value
O=c1[nH]cc(F)c(=O)[nH]1 [FLUOROURACIL],GI50,[1],8.4 µM
same,TGI,[1],> 100 µM
same,GI50,[2],61.4 µM
same,TGI,[2],> 100 µM
same,TGI,[3],> 100 µM
same,CC50,[3]; [8],> 100 µM
same,GI50,NSCLC,> 100 µM
same,TGI,NSCLC,> 100 µM
same,CC50,NSCLC; [8],> 100 µM
same,TGI,Melanoma cell,> 100 µM
same,GI50,[4],45.6 µM
same,TGI,[4],> 100 µM
same,CC50,[4]; [8],> 100 µM
same,GI50,[5],76.4 µM
same,TGI,[5],> 100 µM
same,CC50,[5]; [8],> 100 µM
same,GI50,[6],22.7 µM
same,TGI,[6],> 100 µM
same,TGI,[7],> 100 µM
same,CC50,[7]; [8],> 100 µM
